Reference: ChEMBL document CHEMBL4513216, “Probing the Open Global Health Chemical Diversity Library for Multistage-Active Starting Points for Next-Generation Antimalarials” (ACS Infect Dis, 2020)

Assay: Toxicity liver stage against HepG2, at 10uM
Type: cell-based
Design: test concentration 10 uM, cell line HepG2-A16-CD81EGFP
Details: human, HepG2-A16-CD81EGFP cells; read-out: INHIBITION
Procedure, shortened: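 Uninfected HepG2-A16-CD81EGFP cells, 3 × 10^3 per well, 1536-well, plated on prespotted compound at 10 μM final, parasite-free screening media added to match infected plates; puromycin 10 μM positive, DMSO 0.5% negative; run in parallel with 48 h PbLuc assay at 37 °C, 5% CO2; viability by CellTiter-Glo luminescence, normalized to controls.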

| Compound | cytotoxicity at 10 µM [%] |
| --- | --- |
| COc1cccc(CN2CC[C@H](c3nnc(C)o3)C2)c1 | -0.902 |
| CC(C)c1ccc(-n2ncc(C(=O)N(C)C3CCN(C)CC3)c2N)cc1 | -6.57 |
| CCCC(O)CN1CCC(=O)N(Cc2ccccc2)Cc2ccccc21 (stereo not given) | 5.24 |
| COCCn1/c(=N\C(=O)CN(C)S(C)(=O)=O)sc2cc(C)ccc21 | -11.7 |
| Cc1c(Cl)cccc1S(=O)(=O)NCC(O)c1cccn1C (stereo not given) | -5.15 |
| O=C(Cc1ccc(Br)cc1)N1CC(S(=O)(=O)C2CCCCC2)C1 | -1.13 |
| CNC(=O)CN1C(=O)CCC12CCCN(Cc1ccccc1F)C2 (stereo not given) | 4.76 |
| Cc1cccc(CN2CC3C[C@]3(NC(=O)c3ccco3)C2)n1 (stereo not given in full) | -142 |
| O=C(c1cscn1)N1CCCC12CCCN(S(=O)(=O)c1ccccc1)C2 (stereo not given) | 4.35 |
| COc1cc(N2CC[C@@H](OC)[C@@H]2Cc2ccccc2)ncn1 | -138 |
| O=C(C1CCCC1)N1CCO[C@@H]2CNC[C@@H]21 | 8.34 |
| CN1CCN(C(=O)c2cc3c(s2)CCN3C(=O)C2CC2)CC1 | 8.52 |
| CN(C)C(=O)N1CCC2(CC1)COCCN(c1ncccn1)C2 | 8.42 |
| c1coc(CN2CC[C@@H]3O[C@@H](COCC4CCOCC4)CC[C@@H]32)c1 | -142 |
| Cc1ccc(CC(=O)N2CCn3cc(Cn4cncn4)nc3C2)cc1 | -138 |
| Cc1c(C(=O)O)cnn1-c1ccc(-c2nc(C(C)(C)C)no2)cn1 | 7.19 |
| O=C(c1cn(-c2ccccc2Cl)nn1)N1CCSCC1 | 8.24 |
| COCc1ncn2c1CN(C(=O)C1CC=CC1)CC2 | -5.09 |
| Cn1cc(-c2cnc(N3CCOCC3)nc2)cc1C(=O)O | -14.6 |
| COc1ccccc1N1CCN(C(=O)Cn2nc(C)c(Cl)c2C)CC1 | 0.808 |
| O=C(Nc1cc(-c2cccnc2)no1)C1CCC1 | 2.82 |
| CC1(Cc2ccc(Cl)cc2)Cc2cc(CCC(=O)O)ccc2O1 (stereo not given) | 2.79 |
| COCCN(C)C(=O)c1ccccc1-n1cc(CN(C)C)cn1 | -29.5 |
| COCC(=O)N1CCCC(Cc2cnc(-c3c(C)n[nH]c3C)cn2)C1 (stereo not given) | -4.51 |
| Cc1nc2ccccn2c1CC(=O)N[C@@H]1CCC[C@@H](N2CCCC2)[C@@H]1O | -5.13 |
| Cc1nn(C)c(C)c1-c1cnc(C2CCCN(C)C2)cn1 (stereo not given) | -8.8 |
| O=C(Cc1ccon1)N1CCc2cc(Br)sc2C1 | 1.69 |
| NS(=O)(=O)CCNC(=O)CCc1cc(Br)cs1 | -3.39 |

| Compound | cytotoxicity at 10 µM [%] |
| --- | --- |
| CCc1nc(CSCc2csc(CS(C)(=O)=O)n2)cs1 | -6.79 |
| Cn1cc(CNC2CCCOc3c2ccc2ccccc32)cn1 (stereo not given) | 5.7 |
| OC1(CNc2ccc(Br)cn2)CCC1 | 6.59 |
| CC1CCCCN1C(=O)COc1nc(C(C)(C)C)no1 (stereo not given) | -3.22 |
| CN1CCOC(CNCC(=O)NCCc2ccc3c(c2)OCCO3)C1 (stereo not given) | -10.2 |
| CC(C)CCN(c1cn[nH]c1)S(=O)(=O)c1cccc(C#N)c1 | 7.95 |
| CC(C)c1noc(C(C)N2CCN(CCc3ccncc3)CC2)n1 (stereo not given) | 2.16 |
| CNS(=O)(=O)Cc1ccc(CNc2ccc(C#N)cn2)cc1 | -6.87 |
| O=C(c1cc(C2CC2)[nH]n1)N1CCCN(c2nccs2)CC1 | 6.37 |
| O=C(c1c[nH]c(=O)c(Cl)c1)N1CCc2ccccc2C1 | -11.1 |
| O=C(NCC(O)COc1ccc(F)cc1)C1(c2ccc(F)cc2)CC1 (stereo not given) | 2.71 |
| Cc1cc(C)c(C(=O)Nc2cccc(CN3CCC(CO)CC3)c2)o1 | -140 |
| O=C(NCCc1nnc2n1CCC2)c1ccccc1OC1CCCC1 | -2.27 |
| Cc1ccc(C(=O)NC(CN2CCCC2)c2ccccc2)c(=O)[nH]1 (stereo not given) | -2.32 |
| Cc1ccc(NC(=O)CN2CCC(OCC3CCCO3)CC2)c(C)c1 (stereo not given) | -1.7 |
| O=C(Cn1cc(C2CC2)nn1)NC(c1ccc(Cl)cc1)C1CC1 (stereo not given) | 2.16 |
| NC(=O)CN1CCC(NC(=O)N2CCCC2c2ccsc2)CC1 (stereo not given) | 1.91 |
| O=C(CN1CCS(=O)(=O)CC1)NCc1ccccc1F | 6.32 |
| CC(=O)NCCNC(=O)NCCc1c(C)cc(C)cc1C | 6.02 |
| Cc1ccc(C)c(OCC(O)Cn2ncc3cnn(C)c(=O)c32)c1 (stereo not given) | 4.45 |
| CC(C)(NC(=O)c1ccc(-c2ccccc2F)s1)C(N)=O | 12.7 |
| Cc1cccc(C)c1OCC(=O)NC(C)c1nnc2n1CCC2 (stereo not given) | -3.09 |
| Cc1ccc(S(C)(=O)=O)cc1C(=O)NS(=O)(=O)c1cccs1 | 0.532 |
| Cc1cc(NCc2csc(-c3ccco3)n2)ccc1C(N)=O | 20.3 |
| CCS(=O)(=O)c1ccc(NCc2csc(C(C)C)n2)cc1 | 8.73 |
| CNC(=O)C(C)CN(C)C(=O)Nc1ccc(Cl)cc1-n1cccc1 (stereo not given) | 16.9 |
| CN(CC(N)=O)C(=O)c1cn(-c2ccc(Br)cc2)cn1 | 6.85 |
